Granule exo inh = lytic granule exocytosis inhibition; 0.66% of 360,000 active; TALL-104 LAMP-1 surface exposure, flow cytometry; cells stimulated with thapsigargin and PMA; inhibition, % at 10 µM;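 active means inhibition above about 55%, limit read from the data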
ABHD5 PLIN5 PPI = ABHD5-PLIN5 protein interaction inhibition; Split G. princeps luciferase complementation, luminescence, 4 h; inhibition, % at 4 µM; 0.78% of 360,000 active;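 active means inhibition above the mean inhibition across every tested compound plus 3 SD, cut at about 22% in these data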;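 further: 0% = DMSO only wells and the 100% control is not disclosed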
PfG6PD inh = PfG6PD (Plasmodium falciparum) enzyme inhibition | PfGluPho enzyme, NADPH resazurin-diaphorase fluorescence | inhibition, % at 20 µM | 0.78% of 350,000 active | AID 504690;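 active means inhibition reaching at least a set limit at 20 µM in the primary screen, cut at about 59% in these data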;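 further: 0% = DMSO wells with substrate and 100% = DMSO wells lacking glucose-6-phosphate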
HKDC1 inhibitor = inhibitors of human hexokinase HKDC1 | recombinant HKDC1, G6PDH/diaphorase resazurin coupled fluorescence | inhibition, % at 20 µM | 0.16% of 340,000 active | AID 493160;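 active means inhibition above about 35% when tested at 20 µM, limit read from the data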;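 further: plate controls were DMSO wells with enzyme for no effect and DMSO wells lacking enzyme for full effect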
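Assay system: in-house recombinant HK5 (HKDC1) enzyme. Input: HKDC1 at 5 µg/mL. Medium: Tris pH 8.0 buffer with MgCl2, Tween-20, BSA, BME. Dosing: single 20 µM dose. Schedule: 90 min reaction incubation at room temperature, dark. Signal: resazurin-to-resorufin fluorescence via G6PDH and diaphorase coupling, 525/613 nm. Controls: DMSO-enzyme wells negative, buffer-substituted wells positive.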
PfG6PD confirm = PfG6PD inhibition, single-dose confirmed; recombinant PfGluPho, NADPH-diaphorase-resazurin fluorescence; 34% of 2,400 active; shares compounds with PfG6PD inh; inhibition, % at 20 µM;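 active means inhibition of at least 50% at 20 µM in any single replicate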;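 further: 0% = DMSO with substrate and 100% = DMSO lacking glucose-6-phosphate substrate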
Diaph ctr 10uM = diaphorase inhibition or oxidation at 10 uM NADPH | shares compounds with PfG6PD inh | diaphorase-coupled resazurin reduction, fluorescence, NADPH 10 uM | inhibition, % at 20 µM | 39% of 820 active;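 active means average inhibition reaching 50% or more with the compound at 20 µM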;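 further: resorufin red fluorescence formed as diaphorase reduces resazurin using NADPH; 0% = DMSO with enzyme and 100% = DMSO without enzyme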
Diaph ctr 30uM = counter-screen for P. falciparum G6PD inhibitors: diaphorase inhibitors, oxidizers | 29% of 820 active | Diaphorase/resazurin coupled assay, resorufin fluorescence, 30 uM NADPH | AID 504863 | inhibition, % at 20 µM | shares compounds with PfG6PD inh;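 active means inhibition averaging 50% or more, tested at 20 µM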;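 further: 0% = DMSO with enzyme and 100% = DMSO wells lacking diaphorase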
Numbers without * were called inactive; nt = no result given. This is a sample that favours compounds with a hit; in the whole collection about 2.2% have one here.

SMILES	Granule exo inh	ABHD5 PLIN5 PPI	PfG6PD inh	HKDC1 inhibitor	PfG6PD confirm	Diaph ctr 10uM	Diaph ctr 30uM
Cc1cc(C(=O)COc2cccc(-n3cnnn3)c2)c(C)n1-c1ccccc1	3.7	1.5	74.1*	-2.8	26.4	nt	nt
O=C(NCCN1CCOCC1)c1ccc(/C=C2\Sc3ccccc3N(Cc3ccccc3F)C2=O)cc1	2.9	8.4	-20.6	-1.1	nt	nt	nt
COc1c(Cl)cccc1-c1cn2ccc(C)cc2n1	1.3	-0.2	83.4*	0.1	28.7	nt	nt
Cc1ccc(SCCC(=O)N/N=C/c2ccccc2O)cc1	-3.0	-0.6	76.9*	-3.7	34.4	nt	nt
CN1CCc2c(sc(/N=C/c3c[nH]c4ccccc34)c2C(N)=O)C1	-10.5	-3.8	66.6*	4.7	-1.9	nt	nt
COc1ccc(N2C=C3C(=O)C(C)(OC(=O)CCc4ccccc4)C(=O)C=C3C=C2c2ccc(C#N)cc2)cc1 (configuration not stated)	2.1	-43.6	68.5*	34.8	4.3	nt	nt
CCO[C@@H]1OC(C(=O)NC2CC2)=C[C@H](c2coc3ccccc3c2=O)[C@H]1CCCO	-4.4	7.0	-4.9	-0.3	nt	nt	nt
O=C(O)CCCN1C(=O)/C(=C/C=C/c2ccco2)SC1=S	-4.4	17.1	29.5	20.2	nt	nt	nt
Cc1ccc(S(=O)(=O)Nc2ccccc2N=Cc2ccc([N+](=O)[O-])cc2[N+](=O)[O-])cc1	-4.2	-18.0	83.7*	11.6	-3.5	nt	nt
Cc1ccc(S(=O)(=O)Oc2cccc(/C=N/Nc3ccc(C(=O)O)cc3)c2)cc1	-1.7	-5.7	97.6*	7.4	67.1*	60.3*	49.0
CC1=Nc2ccc(C)cc2/C1=C/c1c(N)n2c(S(=O)(=O)C(C)C)nsc2nc1=O	-1.0	1.9	-38.3	12.6	nt	nt	nt
COc1ccc(C(C#N)=C2C=CC(=NO)C=C2)cc1	5.0	-14.1	61.0*	12.5	-9.8	nt	nt
O=C(Nc1ccc(S(=O)(=O)Nc2ncccn2)cc1)C1CC(=O)N(c2ccc(Cl)cc2)C1 (configuration not stated)	-4.4	1.0	-17.3	-1.4	nt	nt	nt
Cc1ccc(C)c(S(=O)(=O)/N=C2\C=C(NS(=O)(=O)c3ccccc3)C(=O)c3ccccc32)c1	29.9	-11.3	8.1	21.2	nt	nt	nt
CCOCCCn1c(=N)c(C(N)=S)cc2c(=O)n3cccc(C)c3nc21	9.1	-6.5	63.8*	1.5	7.5	nt	nt
Nc1nc(SCC(=O)Nc2ccccc2Sc2ccc(Cl)cc2)n[nH]1	0.2	-4.0	110.0*	1.2	77.4*	73.0*	54.4*
COc1cccc(NC(=O)CSc2nnc(-c3ccoc3C)n2C)c1	2.3	-7.3	5.8	-2.5	nt	nt	nt
C[C@@H]1CN([C@@H](C)CO)C(=O)CCCn2nncc2CO[C@@H]1CN(C)C(=O)c1ccccc1	-3.5	10.1	7.8	nt	nt	nt	nt
c1nc(SSc2ncnc3nc[nH]c23)c2[nH]cnc2n1	8.0	-18.5	118.2*	-2.0	107.6*	-21.0	-15.4
COCCn1nnnc1C(c1cc2cc(OC)c(OC)cc2[nH]c1=O)N1CCN(c2ccc(O)cc2)CC1 (configuration not stated)	-2.8	5.9	65.4*	5.8	55.6*	6.7	-2.6
CCOC(=O)C1(Cc2cccc(OC)c2)CCN(Cc2ccc(OC)c(O)c2)CC1	-0.3	4.4	19.7	5.7	nt	nt	nt
CCOC(=O)c1cccc(NC(=O)c2cc3ccccc3o2)c1	7.6	0.9	19.2	-4.9	nt	nt	nt
NCCNc1ccc(C(=O)N2c3ccccc3Sc3ccccc32)cc1[N+](=O)[O-]	66.1*	17.5	69.3*	6.0	91.8*	16.8	13.8
CCOc1ccccc1-n1c(=S)sc2c(=O)n(-c3ccc(C)cc3)c(=S)[nH]c21	-0.5	-5.7	98.1*	-1.1	77.8*	56.5*	51.4*
Cc1cccc(C2NC(c3cccc(C)c3)C(C)C(=O)C2C)c1 (configuration not stated)	30.4	-12.1	-1.2	3.2	nt	nt	nt
Cc1ccc(SCCC(=O)N/N=C/c2cccnc2)cc1	1.5	-1.3	74.1*	9.2	67.0*	79.9*	65.7*
Cc1ccc2c(c1)c1c3n2CCCNC3CCC1 (configuration not stated)	0.3	7.9	2.3	-5.2	nt	nt	nt
CCCc1nnc(SCC(=O)N2CCCC(C)C2)n1CCOC (configuration not stated)	-1.8	1.3	-14.0	-7.3	nt	nt	nt
Cc1ccc(N=Cc2ccc[nH]2)c(O)c1	-0.2	2.0	76.7*	7.3	39.8	nt	nt
COC(=O)c1scc(C)c1S(=O)(=O)Nc1ccc(C)cc1	-5.9	5.2	70.1*	3.8	20.8	nt	nt

Source: PubChem
